Assay results taken from publication PMC2743929 (Cell calcium, 2009).

Legend:
[1] = test system: native skeletal muscle RyR1; assay: [3H]ryanodine binding to SR vesicles; type: biochemical; conditions: for Ryanodine binding: mean ±SEM, SEM
[2] = low to moderate affinity Ca2+ dye; stated property, no reference given; cited from earlier work
[3] = test system: ASI(+)RyR1-expressing dyspedic myotubes; assay: Intracellular Ca2+ measurement; type: cell-based, mice; conditions: 500μM, 45s application (Fig. 2)
Procedure, shortened: (§1)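 RyR1-null mouse myotubes in primary culture; nuclear cDNA injection where applicable, expressing cells marked by co-injected cherry red cDNA (0.005μg/μl). Loaded 25min at room temperature with 5μM fura-FF AM in HEPES Ringer's, pH7.4. Ratio 340/380nm (510nm emission) every 350ms. Sequence: 500μM 4-cmc for 45s, 60s wash, zero-Ca²⁺ ICE for 120s, then 10mM Ca²⁺ plus 10μM ionomycin. Peak responses compared by ANOVA/Dunnett's test.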

[4] = test system: ASI(-)RyR1-expressing dyspedic myotubes; assay: Intracellular Ca2+ measurement; type: cell-based, mice; conditions: 500μM, 45s application (Fig. 2)
Procedure, shortened: as §1

[5] = test system: non-expressing dyspedic (RyR1-null) myotubes; assay: Intracellular Ca2+ measurement; type: cell-based, mice; conditions: 500μM (Fig. 2B)
Procedure, shortened: as §1

[6] = test system: native skeletal muscle RyR1; assay: Ca2+ release from SR vesicles; type: biochemical
Procedure, shortened: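 SR vesicles in 100mM KH₂PO₄ (pH7), 4mM MgCl₂, 1mM Na₂ATP, 0.5mM antipyrylazo III; extravesicular Ca²⁺ followed as OD at 710nm. Additions in sequence: 1μM thapsigargin, then peptide, then 5μM ruthenium red, then 1.5μg/ml A23187. n=3; paired or unpaired Student's t-test, P<0.05.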

[7] = test system: native RyR1; assay: Single channel recording in lipid bilayers; type: biochemical; conditions: for effect on RyR1 channel activity (open probability), in words: n=3 (Fig. 6)
Procedure, shortened: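 Native RyR1 vesicles fused into lipid bilayers. After incorporation, cis contained 230mM CsCH₃O₃S, 20mM CsCl, 10mM TES, 500mM mannitol, 100μM free Ca²⁺, pH7.4; trans was made symmetrical at 230mM CsCH₃O₃S. Potential alternated between -40 and +40mV every 30s. Open probability from one to two 30s periods, with threshold ~20% of maximal conductance. Control, then 100μM peptide; n=3.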

[8] = substance alone, 10μM Ca2+, versus control, n=3 (Fig. 5A, 7)

## Cn1c(=O)c2c(ncn2C)n(C)c1=O [Caffeine, caffeine, reference compound]
[1]; [8]
  effect on [3H]ryanodine binding, in words: significantly increases

## CC(=O)OCOC(=O)CN(CC(=O)OCOC(C)=O)c1cc2oc(-c3ncc(C(=O)OCOC(C)=O)o3)cc2cc1OCCOc1c(N(CC(=O)OCOC(C)=O)CC(=O)OCOC(C)=O)ccc(F)c1F [fura-FF]
[2]
  Kd: 5.5 µM

## Cc1cc(O)ccc1Cl [4-cmc, 4-chloro-m-cresol]
[3]
  effect on intracellular Ca2+, in words: rapid increase
[4]
  effect on intracellular Ca2+, in words: rapid increase
[5]
  effect on intracellular Ca2+, in words: not in non-expressing dyspedic myotubes

## ^3471TADSKSKMAK-----------SGGSDQERTKKKRRG^3500 [ASI(-)]
[1]; 10μM Ca2+, competition (Fig. 7A&B)
  effect on [3H]ryanodine binding if channels first activated by 100μM peptide A, in words: failed to significantly increase
[1]; 10μM caffeine plus 100μM peptide, 10μM Ca2+ (Fig. 7C)
  [3H]ryanodine binding achievable: > 250 % control
[1]; 100μM peptide, [Ca2+] ≥10μM, n=3 (Fig. 8A)
  effect on [3H]ryanodine binding, in words: significantly increased
[1]; 500μM ASI(-) plus 100μM DP4
  Ryanodine binding: 339±32 % control
[1]; 500μM peptide alone, SR vesicles, 37°C, 15nM [3H]ryanodine
  Ryanodine binding: 190±1 % of control
[1]; [8]
  effect on [3H]ryanodine binding, in words: significantly increased
[6]; initial rate, peptide minus thapsigargin, n=3 (Fig. 5B&E)
  effect on Ca2+ release from SR vesicles, in words: significantly increased
[7]; +40mV, 100μM peptide
  effect on RyR1 channel activity (open probability), in words: significant inhibition
[7]; -40mV
  effect on RyR1 channel activity (open probability), in words: significant activation

## ^3471TADSKSKMAK-----------SGGSDQERTAAKLRG^3500 [ASI(mutant)]
[1]; [8]
  effect on [3H]ryanodine binding, in words: only marginally increased
[6]; 10μM peptide, n=3 (Fig. 5E)
  effect on Ca2+ release from SR vesicles, in words: did not increase
[6]; 100μM peptide, n=3 (Fig. 5C-E)
  effect on initial Ca2+ release from SR vesicles, in words: small increase
[7]; data not shown
  effect on channel activity, in words: no effect
